HTR2A ag = activates the mouse 5-HT2A serotonin receptor; activation, % at 7.6 µM; P35363; hit rate 0.66% among 360,000; CHO-K1 mHTR2A beta-arrestin complementation, luminescence; percent of 30 µM serotonin response;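 active = activation above a run cutoff, the mean activation of all tested compounds plus 3 SD, cut at about 14% in these data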
Target sequence (P35363 whole entry, looked up): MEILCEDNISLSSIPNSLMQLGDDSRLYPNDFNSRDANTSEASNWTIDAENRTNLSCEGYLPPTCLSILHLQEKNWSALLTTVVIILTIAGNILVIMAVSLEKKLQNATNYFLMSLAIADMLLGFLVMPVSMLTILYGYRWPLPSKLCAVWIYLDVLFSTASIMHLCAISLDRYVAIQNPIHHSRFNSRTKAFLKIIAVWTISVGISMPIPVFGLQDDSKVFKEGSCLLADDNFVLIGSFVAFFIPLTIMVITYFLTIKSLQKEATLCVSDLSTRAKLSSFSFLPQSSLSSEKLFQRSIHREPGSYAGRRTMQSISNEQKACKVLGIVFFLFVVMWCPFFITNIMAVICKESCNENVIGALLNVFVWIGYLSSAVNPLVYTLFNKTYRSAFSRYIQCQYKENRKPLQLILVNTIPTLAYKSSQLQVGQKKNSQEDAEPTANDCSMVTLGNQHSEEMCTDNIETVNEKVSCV
MC4R ag barr = agonists of human melanocortin 4 receptor (MC4R) beta-arrestin; hit rate 0.98% among 360,000; P32245; U2OS MC4R beta-arrestin complementation, luminescence; percent of melanotan II response, DMSO zero; AID 540308; activation, % at 8.9 µM;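 active = activation above a per-plate cutoff, the mean activation of sample wells on that plate plus 3 SD, cut at about 8% in these data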
MC4R antagonist = human MC4R antagonism in cAMP assay; MC4R-expressing cells, MTII-stimulated cAMP, LANCE TR-FRET; P32245; inhibition, % at 6.5 µM; hit rate 0.48% among 360,000;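 active = inhibition above its plate's cutoff, the mean of tested wells on that plate plus 3 SD, cut at about 29% in these data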
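System: U2OS cells stably expressing human melanocortin 4 receptor (MC4R). Reagent: Melanotan II challenge after compound preincubation. Doses: 6.5 µM. Times: 30-min compound, 1-h challenge, 1-h detection, room temperature. Measured by: TR-FRET with Eu-cAMP and labeled anti-cAMP, 671 nm. Replicates: singlicate.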
FXN GAA850 act = activators of GAA850 frataxin (FXN) promoter; hit rate 0.56% among 360,000; HEK293 lucGAA850 FXN promoter luciferase reporter, 24 h; percent of 10 µM SAHA response; activation, % at 6 µM; AID 540364;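 active = activation above the average of all compounds screened plus 3 SD, cutoff fixed separately per campaign, cut at about 7.5% in these data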
AHR activator = activates the human aryl hydrocarbon receptor | AHR-responsive luciferase reporter cells, luminescence | activation, % at 5 µM | hit rate 2.5% among 320,000; in the data active = activation above about 47%
Of the large screens only hits and unclear results are named; the others gave an inactive call. Compounds with a hit are over-represented: about 4.7% of the library has one in this group of screens.

COc1ccc2nc(SC(C)C(=O)NC3CCCCC3)[nH]c2c1 (centres undefined)	none (no result: AHR activator)
O=C(CN1C(=O)NC2(CCCC2)C1=O)OCc1ccccc1F	none
O=C(O)Cc1sc(Nc2cccc3ccccc23)nc1-c1ccccc1	AHR activator 61.0
CN(CC(=O)Nc1cccc(F)c1)C(=O)CN1C(=O)NC2(CCCCC2)C1=O	none
CCc1nnc(NC(=O)c2cccnc2SC)s1	AHR activator 50.5
CSc1ccc(/C=C/C(=O)OCC(=O)NC2CCCC2)cc1	none (no result: AHR activator)
Cc1cccc(N2CCN(C(=O)c3cccc(NC4=NC5CS(=O)(=O)CC5S4)c3)CC2)c1C (centres undefined)	none
O=c1[nH]c(-c2ccc(F)cc2)nc2c1sc(=S)n2-c1ccccc1	none
CC(C)(C)NC(=O)C(c1ccccc1F)n1c(=O)c(-c2ccccc2)nc2ccccc21 (centres undefined)	none (no result: MC4R ag barr, MC4R antagonist, FXN GAA850 act, AHR activator)
Cc1cc(C)c(S(=O)(=O)NCCc2ccccc2)c(C)c1	MC4R ag barr 8.4
Cc1[nH]ccc2c1[nH]c1cc(=O)ccc12	AHR activator 71
CCOC(=O)c1c(NC(=O)CN2C(=O)NC(C)(c3ccccc3)C2=O)sc(C)c1C (centres undefined)	none
CC1CCCC12NC(=O)NC2=O (centres undefined)	none (no result: AHR activator)
C/C(=N/NC(=O)c1ccc(Br)o1)c1ccncc1	AHR activator 50
Brc1cc2[nH]cnc2c2ccccc12	AHR activator 63.0
C[C@@H]1CN([C@@H](C)CO)S(=O)(=O)c2ccc(Br)cc2O[C@H]1CN(C)Cc1ccc(-c2ccccc2)cc1	none (no result: AHR activator)
CN(C(=O)c1cccnc1)c1nnc(-c2ccccn2)s1	AHR activator 53.8
COc1cccc(CNC(=O)[C@@H]2CCCN2C(=O)[C@@H]2CCCN2C(=O)c2cccc(OC)c2)c1	none (no result: MC4R ag barr, MC4R antagonist, FXN GAA850 act, AHR activator)
CCCCNC(=O)c1ccccc1NC(=O)c1ccc2c(c1)OCO2	AHR activator 58
CC12CCC(C(=O)N(CCCN3CCN(Cc4ccccc4)CC3)C1=O)C2(C)C (centres undefined)	none
COc1ccc(/C=C/C(=O)NC(=S)NCCc2ccc(OC)c(OC)c2)cc1	MC4R ag barr 17.2
CCCc1nc2ccccc2c(=O)n1/N=C/c1ccccc1O	none
O=C(Nc1ccc(F)cc1)c1cccnn1	AHR activator 51
O=C1NC(c2ccccc2)=C(c2nc3ccccc3s2)C(c2ccc(O)cc2)N1 (centres undefined)	MC4R ag barr 63
Cc1cc(-c2nnc3n2N=C(c2ccc(-c4ccccc4)cc2)CS3)n[nH]1	MC4R ag barr 9.3
O=C(/C=C/c1ccco1)Nc1cccnc1	AHR activator 71
CCN(CC)S(=O)(=O)c1ccc(OC(C)C)c(NC(=O)C2=COCCO2)c1	none
O=C(Nc1cc2c(cc1C(=O)O)OCCCO2)c1ccc(C(F)(F)F)cc1	AHR activator 73.4
O=C1N=C(N2CCOCC2)S/C1=C/c1ccc(-c2ccc(F)cc2)o1	AHR activator 82.4
Clc1ccc(C2Nc3cccc4cccc(c34)N2)cc1	AHR activator 60.1
CC(OC(=O)C1CC(=O)N(Cc2ccco2)C1)C(=O)Nc1cccc(C#N)c1 (centres undefined)	none (no result: AHR activator)
Cc1cc(C(=O)N/N=C/c2cccc([N+](=O)[O-])c2)c(C)o1	AHR activator 72
Cn1c(=NC(=O)c2ccco2)sc2ccccc21	AHR activator 71.1
Cc1ccc2nc(SC(C)C(=O)NC3CCCC3)[nH]c2c1 (centres undefined)	AHR activator 48.7
CC(=O)c1ccc(N=Nc2c(C)[nH]n(-c3ccccc3)c2=O)cc1	AHR activator 54
Cc1ccc(C(=O)CSc2nnc(-c3c[nH]c4ccccc34)o2)cc1	MC4R ag barr 8.2
O=C(Nc1ccc(Nc2ccccc2)cc1)c1ccc(Cl)cc1[N+](=O)[O-]	none
O=C(CSc1nc2ccccc2s1)NCc1cc([N+](=O)[O-])ccc1O	none
C/C(=N\N=c1/sc2ccccc2n1C)c1ccc(N2CCOCC2)cc1	AHR activator 53
COc1ccc2sc(-c3ccc(SC)cc3)c(/C=C/c3ccc(OC)c(OC)c3)c2c1	AHR activator 49
Oc1ccc(Cl)cc1-c1cc(-c2ccco2)[nH]n1	AHR activator 47.2
C/C(=N/NC(=O)c1ccc(Br)o1)c1cccc(NC(=O)c2ccc(C)o2)c1	AHR activator 51
CCC(C)(C)NC(=O)C(c1cccc(OC)c1)N(C(=O)CNC(=O)c1cccs1)c1cccnc1 (centres undefined)	none
CC1Sc2ccc(C(=O)O)cc2NC1=O (centres undefined)	none
Cc1ccccc1C(=O)O/N=C(\N)c1cccc([N+](=O)[O-])c1	AHR activator 94.5
CCN1CCN(C(=O)c2sc3ncnc(N4CCc5ccccc5C4)c3c2C)CC1	AHR activator 49
Cn1nc(C(=O)Nc2ccc(Br)cc2)cc1C(=O)Nc1ccc(Br)cc1	AHR activator 64.8
CCCN(C(=O)c1nc2nc(C)cc(C)n2n1)c1c(N)n(Cc2ccccc2)c(=O)[nH]c1=O	none
CCOC(=O)c1sc(NCc2ccco2)c(-c2nc3ccccc3s2)c1N	AHR activator 62.0
CCc1ccc(N(CC(=O)NCc2ccco2)C(=O)CCC(=O)Nc2nccs2)cc1	none
COc1ccc(Cc2nc(-c3ccc(Br)o3)no2)cc1OC	AHR activator 47.3
Cc1ccc(NN=C2c3ccccc3-c3ccccc32)cc1	MC4R ag barr 8.4, AHR activator 68
COC(=O)C1=COC(OC2OC(CO)C(O)C(O)C2O)C2C(C)CC(=O)C12 (centres undefined)	none (no result: AHR activator)
CCOC(=O)c1nnc(-c2ccc(C)cc2)nc1N1CCSCC1	AHR activator 56.6
COc1ccccc1OCc1nc(C#N)c(NCCCn2ccnc2)o1	none
CC(C)(C)c1ccc(C(=O)N2CCC2(C)C(=O)NCc2ccc3c(c2)OCO3)cc1 (centres undefined)	none (no result: AHR activator)
CSc1ncc(Cl)c(C(=O)NCc2ccc3c(c2)OCO3)n1	AHR activator 74
COc1cc2[nH]c(=S)nc(NCc3cccs3)c2cc1OC	AHR activator 60.3
COc1ccc(OC)c(Nc2nc(-c3ccncc3)nc3ccccc23)c1	MC4R ag barr 13 (no result: AHR activator)
C=CCn1c2ccccc2c(=O)c2cc(C#Cc3ccsc3)ccc21	none (no result: HTR2A ag, MC4R ag barr, MC4R antagonist, FXN GAA850 act)
O=C(Nc1ccc(N2CCOCC2)cc1)c1csc([C@@H]2C[C@H](O)[C@@H](CO)O2)n1	none (no result: AHR activator)
COc1ccc(Nc2nc(-c3ccccc3O)nc3ccccc23)cc1	none
COc1ccc(-c2sc3ccccc3c2/C=C/c2ccc(N)cc2)cc1	AHR activator 54
Cc1ccc(NC(=O)Cn2c(O)c(N=NC(=O)c3ccncc3)c3ccccc32)cc1	none
N/C(=N\OC(=O)c1cccc([N+](=O)[O-])c1)c1cccnc1	AHR activator 114.3

Screening data from PubChem.
